Assay results published in ChEMBL document CHEMBL1165943, “Design and synthesis of new anticancer pyrimidines with multiple-kinase inhibitory effect” (Bioorg Med Chem, 2010).

Assays:
ACHN [1] = assay: Cytotoxicity against human ACHN cells assessed as cell growth at 100 nM after 48 hrs by sulforhodamine B assay; type: functional; conditions: read-out: Activity
How it was run: (§1)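 Cells grown in RPMI 1640 with 5% FBS and 2 mM L-glutamine, seeded at 5,000–40,000 cells/well by doubling time. Time-zero plates TCA-fixed after 24 h. Five concentrations (10-fold or half-log dilutions from DMSO stock) added; 48 h at 37 °C, 5% CO2. Cold TCA fixation (final 10%, 60 min, 4 °C), 0.4% SRB stain, dye solubilized in 10 mM trizma base, A515.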

786-0 [2] = assay: Cytotoxicity against human 786-0 cells assessed as cell growth at 0.01 uM after 48 hrs by sulforhodamine B assay; type: functional; conditions: 786-0, 48 h, read-out: Activity; how it was run: as §1
SW-620 = assay: Cytotoxicity against human SW620 cells assessed as cell growth at 0.001 uM after 48 hrs by sulforhodamine B assay; type: functional; conditions: SW-620, 48 h, read-out: Activity
UACC-62 = assay: Cytotoxicity against human UACC62 cells assessed as cell growth at 100 nM after 48 hrs by sulforhodamine B assay; type: functional; conditions: UACC-62, 48 h, read-out: Activity
BT-549 [3] = assay: Cytotoxicity against human BT549 cells assessed as cell growth at 100 nM after 48 hrs by sulforhodamine B assay; type: functional; conditions: BT-549, 48 h, read-out: Activity; how it was run: as §1
BT-549 [4] = assay: Cytotoxicity against human BT549 cells assessed as cell growth at 1 uM after 48 hrs by sulforhodamine B assay; type: functional; conditions: BT-549, 48 h, read-out: Activity; how it was run: as §1
EKVX [5] = assay: Cytotoxicity against human EKVX cells assessed as cell growth at 100 nM after 48 hrs by sulforhodamine B assay; type: functional; conditions: read-out: Activity
SF-295 = assay: Cytotoxicity against human SF295 cells assessed as cell growth at 1 uM after 48 hrs by sulforhodamine B assay; type: functional; conditions: SF-295, 48 h, read-out: Activity
HCT-116 [6] = assay: Cytotoxicity against human HCT116 cells assessed as cell growth at 10 uM after 48 hrs by sulforhodamine B assay; type: functional; conditions: HCT-116, 48 h, read-out: Activity
OVCAR-3 = assay: Growth inhibition of human OVCAR-3 cells after 48 hrs by sulforhodamine B assay; type: functional, cell-based; conditions: OVCAR-3, 48 h; for CC50: read-out: LC50 (the source's name)
How it was run: (§2)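 Cells grown in RPMI 1640 with 5% FBS and 2 mM L-glutamine, seeded at 5,000–40,000 cells/well according to doubling time. After 24 h, time-zero plates are TCA-fixed. Five concentrations (10-fold or ½log dilutions, DMSO stocks) are applied for 48 h at 37 °C, 5% CO₂. Cells are TCA-fixed, SRB-stained and read at 515 nm. IC₅₀ is taken from [(Ti−Tz)/(C−Tz)]×100 = 50.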

EKVX [7] = assay: Cytotoxicity against human EKVX cells assessed as cell growth at 0.001 uM after 48 hrs by sulforhodamine B assay; type: functional; conditions: read-out: Activity
T47D = assay: Cytotoxicity against human T47D cells assessed as cell growth at 10 uM after 48 hrs by sulforhodamine B assay; type: functional; conditions: read-out: Activity
SN12C = assay: Growth inhibition of human SN12C cells after 48 hrs by sulforhodamine B assay; type: functional, cell-based; conditions: for CC50: read-out: LC50 (the source's name); how it was run: as §2
[8] = Cytotoxicity against human Hs 578T cells assessed as cell growth at 10 uM after 48 hrs by sulforhodamine B assay; type: functional; conditions: read-out: Activity
UO-31 [9] = assay: Cytotoxicity against human UO31 cells assessed as cell growth at 0.01 uM after 48 hrs by sulforhodamine B assay; type: functional; conditions: UO-31, 48 h, read-out: Activity
NCI-H23 = assay: Cytotoxicity against human NCI-H23 cells assessed as cell growth at 0.001 uM after 48 hrs by sulforhodamine B assay; type: functional; conditions: NCI-H23, 48 h, read-out: Activity
HCT-116 [10] = assay: Cytotoxicity against human HCT116 cells assessed as cell growth at 0.001 uM after 48 hrs by sulforhodamine B assay; type: functional; conditions: HCT-116, 48 h, read-out: Activity
OVCAR-8 = assay: Cytotoxicity against human OVCAR8 cells assessed as cell growth at 1 uM after 48 hrs by sulforhodamine B assay; type: functional; conditions: OVCAR-8, 48 h, read-out: Activity
SNB-19 [11] = assay: Cytotoxicity against human SNB19 cells assessed as cell growth at 1 uM after 48 hrs by sulforhodamine B assay; type: functional; conditions: SNB-19, 48 h, read-out: Activity
Malme-3M = assay: Cytotoxicity against human MALME-3M cells assessed as cell growth at 1 uM after 48 hrs by sulforhodamine B assay; type: functional; conditions: read-out: Activity
IGROV-1 [12] = assay: Cytotoxicity against human IGROV1 cells assessed as cell growth at 1 uM after 48 hrs by sulforhodamine B assay; type: functional; conditions: IGROV-1, 48 h, read-out: Activity
A498 = assay: Cytotoxicity against human A498 cells assessed as cell growth at 0.001 uM after 48 hrs by sulforhodamine B assay; type: functional; conditions: A498, 48 h, read-out: Activity; how it was run: as §1
HOP-62 [13] = assay: Cytotoxicity against human HOP62 cells assessed as cell growth at 100 nM after 48 hrs by sulforhodamine B assay; type: functional; conditions: HOP-62, 48 h, read-out: Activity
TK-10 = assay: Growth inhibition of human TK10 cells after 48 hrs by sulforhodamine B assay; type: functional, cell-based; conditions: TK-10, 48 h; for CC50: read-out: LC50 (the source's name); how it was run: as §2
ACHN [14] = assay: Cytotoxicity against human ACHN cells assessed as cell growth at 1 uM after 48 hrs by sulforhodamine B assay; type: functional; conditions: read-out: Activity; how it was run: as §1
SF-268 = assay: Cytotoxicity against human SF268 cells assessed as cell growth at 0.001 uM after 48 hrs by sulforhodamine B assay; type: functional; conditions: SF-268, 48 h, read-out: Activity
HT-29 = assay: Growth inhibition of human HT-29 cells after 48 hrs by sulforhodamine B assay; type: functional, cell-based; conditions: HT-29, 48 h; for CC50: read-out: LC50 (the source's name); how it was run: as §2
SNB-19 [15] = assay: Growth inhibition of human SNB19 cells after 48 hrs by sulforhodamine B assay; type: functional, cell-based; conditions: SNB-19, 48 h; for CC50: read-out: LC50 (the source's name); how it was run: as §2
IGROV-1 [16] = assay: Growth inhibition of human IGROV1 cells after 48 hrs by sulforhodamine B assay; type: functional, cell-based; conditions: IGROV-1, 48 h; for CC50: read-out: LC50 (the source's name); how it was run: as §2
UO-31 [17] = assay: Cytotoxicity against human UO31 cells assessed as cell growth at 100 nM after 48 hrs by sulforhodamine B assay; type: functional; conditions: UO-31, 48 h, read-out: Activity
786-0 [18] = assay: Cytotoxicity against human 786-0 cells assessed as cell growth at 100 nM after 48 hrs by sulforhodamine B assay; type: functional; conditions: 786-0, 48 h, read-out: Activity; how it was run: as §1
BT-549 [19] = assay: Cytotoxicity against human BT549 cells assessed as cell growth at 10 uM after 48 hrs by sulforhodamine B assay; type: functional; conditions: BT-549, 48 h, read-out: Activity; how it was run: as §1
UO-31 [20] = assay: Cytotoxicity against human UO31 cells assessed as cell growth at 1 uM after 48 hrs by sulforhodamine B assay; type: functional; conditions: UO-31, 48 h, read-out: Activity
HOP-62 [21] = assay: Cytotoxicity against human HOP62 cells assessed as cell growth at 0.01 uM after 48 hrs by sulforhodamine B assay; type: functional; conditions: HOP-62, 48 h, read-out: Activity

## CC(=O)c1ccccc1-c1ccc(-c2ccnc(NC(=O)Nc3cc(N4CCOCC4)cc(C(F)(F)F)c3)n2)cn1
ACHN [1]
  growth at 0.1 µM: 91%
786-0 [2]
  growth at 0.01 µM: 100%
SW-620
  growth at 0.001 µM: 98%
UACC-62
  growth at 0.1 µM: 90%
BT-549 [3]
  growth at 0.1 µM: 74%
BT-549 [4]
  growth at 1 µM: 21%
EKVX [5]
  growth at 0.1 µM: 91%
SF-295
  growth at 1 µM: 48%
HCT-116 [6]
  growth at 10 µM: 66%
OVCAR-3
  GI50: 6.18 µM
  IC50: > 100 µM
  TGI: > 100 µM
  CC50: > 100 µM
EKVX [7]
  growth at 0.001 µM: 95%
T47D
  growth at 10 µM: 66%
SN12C
  GI50: 1.27 µM
  IC50: > 100 µM
  TGI: > 100 µM
  CC50: > 100 µM
[8]
  growth at 10 µM: 13%
UO-31 [9]
  growth at 0.01 µM: 91%
NCI-H23
  growth at 0.001 µM: 98%
HCT-116 [10]
  growth at 0.001 µM: 95%
OVCAR-8
  growth at 1 µM: 41%
SNB-19 [11]
  growth at 1 µM: 85%
Malme-3M
  growth at 1 µM: 24%
IGROV-1 [12]
  growth at 1 µM: 40%
A498
  growth at 0.001 µM: 85%
HOP-62 [13]
  growth at 0.1 µM: 100%
TK-10
  GI50: > 100 µM
  IC50: 5.46 µM
  TGI: > 100 µM
  CC50: > 100 µM
ACHN [14]
  growth at 1 µM: 42%
SF-268
  growth at 0.001 µM: 103%
HT-29
  GI50: > 100 µM
  IC50: > 100 µM
  TGI: > 100 µM
  CC50: > 100 µM
SNB-19 [15]
  GI50: 9.04 µM
  IC50: 38.7 µM
  TGI: > 100 µM
  CC50: > 100 µM
IGROV-1 [16]
  GI50: > 100 µM
  IC50: 6.18 µM
  TGI: > 100 µM
  CC50: > 100 µM
UO-31 [17]
  growth at 0.1 µM: 80%
786-0 [18]
  growth at 0.1 µM: 98%
BT-549 [19]
  growth at 10 µM: 46%
UO-31 [20]
  growth at 1 µM: 82%
HOP-62 [21]
  growth at 0.01 µM: 100%

## CC(=O)Nc1cccc(-c2ccc(-c3ccnc(NC(=O)Nc4cc(C(F)(F)F)cc(C(F)(F)F)c4)n3)cn2)c1.Cl
ACHN [1]
  growth at 0.1 µM: 93%
786-0 [2]
  growth at 0.01 µM: 98%
SW-620
  growth at 0.001 µM: 95%
UACC-62
  growth at 0.1 µM: 82%
BT-549 [3]
  growth at 0.1 µM: 87%
BT-549 [4]
  growth at 1 µM: 43%
EKVX [5]
  growth at 0.1 µM: 63%
SF-295
  growth at 1 µM: -15%
HCT-116 [6]
  growth at 10 µM: 100%
OVCAR-3
  GI50: 1.85 µM
  IC50: 1.85 µM
  TGI: 4.23 µM
  CC50: 9.69 µM
EKVX [7]
  growth at 0.001 µM: 90%
T47D
  growth at 10 µM: -14%
SN12C
  GI50: 9.29 µM
  IC50: 9.29 µM
  TGI: 23.8 µM
  CC50: 57.7 µM
[8]
  growth at 10 µM: 18%
UO-31 [9]
  growth at 0.01 µM: 87%
NCI-H23
  growth at 0.001 µM: 91%
HCT-116 [10]
  growth at 0.001 µM: 92%
OVCAR-8
  growth at 1 µM: -25%
SNB-19 [11]
  growth at 1 µM: 29%
Malme-3M
  growth at 1 µM: -50%
IGROV-1 [12]
  growth at 1 µM: -2%
A498
  growth at 0.001 µM: 95%
HOP-62 [13]
  growth at 0.1 µM: 100%
TK-10
  GI50: 16.8 µM
  IC50: 16.8 µM
  TGI: 39.8 µM
  CC50: 94.1 µM
ACHN [14]
  growth at 1 µM: 20%
SF-268
  growth at 0.001 µM: 95%
HT-29
  GI50: 3 µM
  IC50: 3 µM
  TGI: 8.74 µM
  CC50: 57.6 µM
SNB-19 [15]
  GI50: 4.57 µM
  IC50: 4.57 µM
  TGI: 17.8 µM
  CC50: 47.4 µM
IGROV-1 [16]
  GI50: 2.68 µM
  IC50: 2.68 µM
  TGI: 9.46 µM
  CC50: > 100 µM
UO-31 [17]
  growth at 0.1 µM: 70%
786-0 [18]
  growth at 0.1 µM: 62%
BT-549 [19]
  growth at 10 µM: -97%
UO-31 [20]
  growth at 1 µM: 48%
HOP-62 [21]
  growth at 0.01 µM: 92%
